The record followed here is paper PMC2887662 (Journal of medicinal chemistry, 2010).

For orientation: IC50 means the concentration that inhibits the measured activity by half.

Assay [1] relates to panel of six different human tumor cell lines. Put plainly: Antiproliferative activity, panel of six cell lines. The conditions noted are these: for IC50: Homo sapiens, read-out: IC50 values, range against the cell lines; for antiproliferative activity (in words): six human tumor cell lines. Type of assay: cell-based. The procedure, abridged:
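Cells in RPMI-1640 (Jurkat, HL-60, K562) or DMEM (MCF7, A549, HeLa) with 10% FBS and penicillin/streptomycin. 8 × 10^3 cells/well were preincubated 18 h, then exposed to a range of test compound concentrations in complete medium for 72 h at 37 °C, 5% CO2. Viability was read by MTT.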

The subject of assay [2] is Jurkat cells. The assay is described as follows: Annexin-V/PI apoptosis assay. The assay is classed as cell-based, human. The conditions noted are these: 50 nM, 24-72 h. The procedure, abridged: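 After treatment for different times, Jurkat cells are co-stained with annexin-V-FITC (per the kit instructions) and PI. They are analysed by flow cytometry with excitation at 488 nm and emission filters at 525 nm (FITC, green) and 585 nm (PI, red). Externalised phosphatidylserine is scored as annexin-V positive cells.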

Assay [3] has as its system Jurkat cells. The assay is described as follows: Mitochondrial ROS production. Type of assay: cell-based, human. The note with it: up to 72 h, HE and H2DCFDA. The procedure, abridged: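 After different treatment times, cells are pelleted and resuspended in HBSS containing hydroethidine (2.5 µM) or H2DCFDA (0.1 µM). They are incubated for 30 min at 37 °C, spun and resuspended in HBSS. Fluorescence is recorded directly by flow cytometry, with excitation at 488 nm and emission at 585 nm (ethidium, from superoxide) or 530 nm (DCF, from peroxides).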

In assay [4] the test system is HeLa cells. Put plainly: Flow cytometric cell cycle analysis, HeLa. Type of assay: cell-based, human. The note with it: for G2/M cell population: 30 nM, 48 h, control 12%; for cell cycle effect in HeLa: 7 to 250 nM, 24 h.
The subject of assay [5] is HUVECs expressing GFP. Put plainly: Endothelial cell shape change assay. The assay is classed as cell-based, human. The conditions noted are these: 30 min after drug addition. The method in brief: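 GFP-expressing HUVECs were grown in EGM-2 with endothelial cell growth supplement and seeded on collagen-coated slides 1 day before assay. Morphology and GFP fluorescence were imaged by confocal microscopy before and at several times after test compound addition. The GFP-positive cell area was quantified by image analysis.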

The subject of assay [6] is caspase-3 in Jurkat cells. Put plainly: Caspase-3 activation by flow cytometry. The assay is classed as cell-based, human. The note with it: 50 nM, 24, 48, 72 h. The procedure, abridged:
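After different incubation times with test compound, cells are pelleted and fixed in Cytofix buffer for 20 min, then washed with Perm/Wash. They are stained for 30 min with a FITC-conjugated antibody against the human active caspase-3 fragment, washed and analysed by flow cytometry. Results are given as percentage of caspase-3 active fragment positive cells.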
For orientation: In flow cytometry, cells or beads pass a laser one at a time.

For assay [7], the system named is chick aortic vascular sprouts. The assay is described as follows: Chick aortic ring assay. The note with it: 30 min incubation. Type of assay: cell-based. The method in brief: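 Aortic arches from day 14 chick embryos were cut into cross-sectional slices and embedded in Matrigel with complete medium. Endothelial sprouts or channels formed over 24–48 h. Various concentrations of test compound were then added, and vascular channels were photographed before and 30 min after addition.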

The test system of assay [8] is PARP and Bcl-2 in Jurkat cells. Put plainly: Western blot for PARP cleavage and Bcl-2 expression. The assay is classed as cell-based, human. The note with it: 50 nM; for PARP cleavage: 24 h. The method in brief:
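Jurkat cells were treated with test compound for varying times, washed in cold PBS and lysed on ice for 30 min. Lysates were spun at 15000g, 4 °C, 10 min, and protein was measured by BCA. 20 µg protein per lane was run on 7.5–15% SDS–PAGE and blotted to PVDF. Blots were probed with rabbit anti-Bcl-2 or anti-PARP (1:1000, 2 h, RT), then HRP secondary, and developed by ECL. Blots were stripped and reprobed for β-actin as loading control.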

For assay [9], the system named is Jurkat cells. The assay is described as follows: Mitochondrial membrane potential. The conditions noted are these: 50 nM. Type of assay: cell-based, human. The method in brief: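 Mitochondrial potential is probed with the lipophilic cation JC-1. After different treatment times, cells are pelleted and resuspended in HBSS containing 1 µM JC-1, held for 10 min at 37 °C, then spun and resuspended in HBSS. Polarised mitochondria form aggregates with shifted emission. On depolarisation, JC-1 monomers emit at 530 nm.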

Assay [10] deals with Jurkat cells. The assay is described as follows: Flow cytometric cell cycle analysis, Jurkat. The assay is classed as cell-based, human.

“Also recorded” adds a separate entry of the source.

In the case of `COc1ccc(/C=C\c2cc(OC)c(OC)c(OC)c2)cc1O` [CA-4, combretastatin A-4, reference compound], the IC50 in assay [1] was 4 to 370 nM.

For `COc1cc(-n2ncnc2-c2ccccc2)cc(OC)c1OC` [Compound 4a], the “antiproliferative activity (in words)” value in assay [1] is recorded as “did not yield active compounds”.

Turning to `COc1cc(-n2ncnc2-c2ccc(F)cc2)cc(OC)c1OC` [Compound 4b], in assay [1], the “antiproliferative activity (in words)” value was “did not yield active compounds”.

`COc1cc(-n2ncnc2-c2cccc(F)c2)cc(OC)c1OC` [Compound 4c]: the “antiproliferative activity (in words)” value in [1] is recorded as “did not yield active compounds”.

Turning to `COc1cc(-n2ncnc2-c2ccc(Cl)cc2)cc(OC)c1OC` [Compound 4d], in assay [1], the “antiproliferative activity (in words)” value is on record as “did not yield active compounds”.

For the molecule `COc1cc(-n2ncnc2-c2ccc(Cl)c(Cl)c2)cc(OC)c1OC` [Compound 4f], the “antiproliferative activity (in words)” value in assay [1] is listed as “did not yield active compounds”.

As to `COc1cccc(-c2ncnn2-c2cc(OC)c(OC)c(OC)c2)c1` [Compound 4i], the “antiproliferative activity (in words)” value in assay [1] is listed as “dramatic drop of potency; also recorded: inactivity”.

With `COc1ccccc1-c1ncnn1-c1cc(OC)c(OC)c(OC)c1` [Compound 4j], in assay [1], the “antiproliferative activity (in words)” value is “dramatic drop of potency”.

As to `CCOc1ccc(-c2ncnn2-c2cc(OC)c(OC)c(OC)c2)cc1` [Compound 4l, 1-(3,4,5-Trimethoxyphenyl)-5-(4-ethoxyphenyl)-1H-1,2,4-triazole], the “induction of apoptosis (annexin-V positive cells)” value in assay [2] was “significant induction of apoptotic cells after 24 h”. Moreover, the ROS production result in assay [3] is given as “induced the production of large amounts of ROS”. In assay [4], the G2/M cell population result is recorded as “over 70%” and the “cell cycle effect in HeLa” value is recorded as “clear G2/M arrest pattern in a concentration-dependent manner”. Further, in [5], the “lowest concentration causing HUVEC retraction and membrane blebs” value is recorded as 0.5 µM. In addition, the caspase-3 activation result in assay [6] is listed as “activation of caspase-3 in a time-dependent manner”. Further, the “effect on vascular sprouts from chick aortic ring” value in assay [7] was “disrupted formation of vascular sprouts”. For the same molecule, in assay [8], the Bcl-2 expression entry is “decreased expression of Bcl-2” and the PARP cleavage result is reported as “extensive formation of the typical 89 kDa fragment of PARP”. Moreover, the “mitochondrial transmembrane potential (JC-1)” value in assay [9] is “depolarization of the mitochondrial membrane potential”. Besides, in [10], the “cell cycle effect in Jurkat” value was “significant block in the G2/M phase”.

For the molecule `CCOc1cccc(-c2ncnn2-c2cc(OC)c(OC)c(OC)c2)c1` [Compound 4m], the “antiproliferative activity (in words)” value in [1] was “inactivity”.

For the molecule `CCOc1ccc(-c2ncnn2-c2cc(OC)c(OC)c(OC)c2)cc1Cl` [Compound 4o, 5-(3-Chloro-4-ethoxyphenyl)-1-(3,4,5-trimethoxyphenyl)-1H-1,2,4-triazole], in assay [1], the IC50 fell in the range of 3 to 20 nM. Besides, the “induction of apoptosis (annexin-V positive cells)” value in [2] was “significant induction of apoptotic cells after 24 h”. For the same molecule, the ROS production result in assay [3] is listed as “induced the production of large amounts of ROS”. In assay [4], the G2/M cell population result is given as “over 70%” and the “cell cycle effect in HeLa” value is reported as “clear G2/M arrest pattern in a concentration-dependent manner”. The caspase-3 activation entry in [6] is listed as “activation of caspase-3 in a time-dependent manner”. Further, in assay [8], the Bcl-2 expression result is “decreased expression of Bcl-2” and the PARP cleavage entry is given as “extensive formation of the typical 89 kDa fragment of PARP”. In addition, the “mitochondrial transmembrane potential (JC-1)” value in [9] is recorded as “depolarization of the mitochondrial membrane potential”. Also, the “cell cycle effect in Jurkat” value in assay [10] is reported as “significant block in the G2/M phase”.

As to `COc1cc(-n2ncnc2-c2cccc([N+](=O)[O-])c2)cc(OC)c1OC` [Compound 4r], the “antiproliferative activity (in words)” value in assay [1] is “did not yield active compounds”.
